{"data": "Measured values pooled from the literature", "target": "Casein kinase I isoform alpha-like (CSNK1A1L, Homo sapiens, UniProt Q8N752)", "Residues used in one study (Q8N752 1-337)": "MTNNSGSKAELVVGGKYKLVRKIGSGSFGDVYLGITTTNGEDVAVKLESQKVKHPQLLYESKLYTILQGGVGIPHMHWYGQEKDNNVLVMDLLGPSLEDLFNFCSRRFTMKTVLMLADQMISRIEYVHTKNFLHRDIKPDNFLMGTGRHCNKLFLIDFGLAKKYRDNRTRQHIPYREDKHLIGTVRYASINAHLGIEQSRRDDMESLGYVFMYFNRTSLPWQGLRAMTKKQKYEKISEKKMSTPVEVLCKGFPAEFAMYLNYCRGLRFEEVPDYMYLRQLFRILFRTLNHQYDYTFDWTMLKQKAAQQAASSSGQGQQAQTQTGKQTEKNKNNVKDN"}
{"Structure (SMILES)": "CN(C)c1ncc(F)c(-c2cnn3ncccc23)n1", "read-out": "binding", "tested at": "1 µM", "remaining binding [%]": 100}
{"Structure (SMILES)": "Cc1nccc(COC(=O)N2C[C@@H]3[C@@H](CNC(=O)c4ccc5[nH]nnc5c4)[C@@H]3C2)n1", "read-out": "cell-free assay", "method": "competition with immobilised ligand", "tested at": "1 µM", "remaining binding [%]": 100}
{"Structure (SMILES)": "Nc1ncc2c(n1)-c1c([nH]c3ccc(C#CC4CC4)cc13)CCCC2", "read-out": "binding", "method": "competition with immobilised ligand", "tested at": "1 µM", "remaining binding [%]": 99}
{"Structure (SMILES)": "O=C(c1ccc(Nc2ncc(Cl)c(-c3cc4ccccc4s3)n2)cc1)N1CCC(N2CCCC2)CC1", "read-out": "binding", "method": "competition with immobilised ligand", "tested at": "1 µM", "remaining binding [%]": 100}
{"Structure (SMILES)": "N[C@H]1CCN(c2nccc(-c3cnn4ncccc34)n2)C1", "read-out": "binding", "tested at": "1 µM", "remaining binding [%]": 100}
{"Structure (SMILES)": "CCC(=N\\O)/C(C)=C/c1ccc(F)cc1", "read-out": "cell-free assay", "method": "competition with immobilised ligand", "tested at": "1 µM", "remaining binding [%]": 78}
{"Structure (SMILES)": "COc1ncc2cc3ccccc3nc2c1C#N", "read-out": "cell-free assay", "method": "competition with immobilised ligand", "tested at": "5 µM", "remaining binding [%]": 100}
{"Structure (SMILES)": "COc1cnc(Nc2cccc(S(N)(=O)=O)c2)nc1N1CCN(c2ccccc2)CC1", "read-out": "binding", "method": "competition with immobilised ligand", "tested at": "1 µM", "remaining binding [%]": 96}
{"Structure (SMILES)": "COc1ccc2c(c1)O[C@H](c1ccc(OC)c(OC)c1)C[C@@H]2NC(=O)C1(c2ccc3c(c2)OC(F)(F)O3)CC1", "read-out": "cell-free assay", "method": "competition with immobilised ligand", "tested at": "1 µM", "remaining binding [%]": 100}
{"Structure (SMILES)": "C=CC(=O)N1CCC(C(=O)NCC(=O)N2CCN(c3nc(-c4cnc(N)nc4C(F)F)nc(N4CCOCC4)n3)CC2)CC1", "read-out": "binding", "method": "competition with immobilised ligand", "tested at": "1 µM", "remaining binding [%]": 100}
{"Structure (SMILES)": "CN(C)C(=O)Cn1cc(-c2nc([C@@](C)(c3ccc(-c4cnc(N)nc4)cc3)C3CC3)no2)cn1", "read-out": "cell-free assay", "method": "competition with immobilised ligand", "tested at": "1 µM", "remaining binding [%]": 100}
{"Structure (SMILES)": "O=C(NCC1CCOCC1)c1n[nH]cc1NC(=O)c1c(F)cccc1F", "read-out": "binding", "method": "competition with immobilised ligand", "tested at": "1 µM", "remaining binding [%]": 85}
{"Structure (SMILES)": "O=C(c1ccc(Nc2ncc(Cl)c(-c3ccc(Cl)s3)n2)cc1)N1CCC(N2CCCC2)CC1", "read-out": "binding", "method": "competition with immobilised ligand", "tested at": "1 µM", "remaining binding [%]": 100}
{"Structure (SMILES)": "c1cnn2ncc(-c3ccnc(N4CCC45COC5)n3)c2c1", "read-out": "binding", "tested at": "1 µM", "remaining binding [%]": 68}
{"Structure (SMILES)": "CN(C(=O)c1ccccc1)c1cc(N(C)c2ccc3c(c2)CCc2ccc(C(=O)NCCN4CCOCC4)cc2C3=O)ccc1F", "read-out": "cell-free assay", "method": "competition with immobilised ligand", "tested at": "1 µM", "remaining binding [%]": 100}
{"Structure (SMILES)": "C[C@@H]1CCN(c2nccc(-c3cnn4ncccc34)n2)C1", "read-out": "binding", "tested at": "1 µM", "remaining binding [%]": 81}
{"Structure (SMILES)": "O=C(NCCCN1CCOCC1)c1ccc(Nc2nccc(-c3cc4ccccc4s3)n2)cc1", "read-out": "binding", "method": "competition with immobilised ligand", "tested at": "1 µM", "remaining binding [%]": 91}
{"Structure (SMILES)": "CN(CCCC(F)(F)F)c1nccc(-c2cnn3ncccc23)n1", "read-out": "binding", "tested at": "1 µM", "remaining binding [%]": 91}
{"Structure (SMILES)": "C[C@H](c1ccnc(Nc2nc3ccc(-c4cc(N(C)C)ncn4)cc3[nH]2)c1)N1CCN(C(=O)CC(F)(F)F)CC1", "read-out": "cell-free assay", "method": "competition with immobilised ligand", "tested at": "0.1 µM", "remaining binding [%]": 94}
{"Structure (SMILES)": "CC1CCCN1c1nccc(-c2cnn3ncccc23)n1 (stereo not drawn)", "read-out": "binding", "tested at": "1 µM", "remaining binding [%]": 100}
{"Structure (SMILES)": "FC(F)(F)Oc1cccc(-c2cnc3ccc(-c4ccncc4)nn23)c1", "read-out": "cell-free assay", "method": "competition with immobilised ligand", "tested at": "5 µM", "remaining binding [%]": 90}
